# Data published in ChEMBL document CHEMBL4619773, “Chemoreactive-Inspired Discovery of Influenza A Virus Dual Inhibitor to Block Hemagglutinin-Mediated Adsorption and Membrane Fusion” (J Med Chem, 2020).
# Calls of active or inactive are those of the source. The calls are words filed in the database; no cut-off is given here.
# Experiments:
# [1] = Toxicity in Kunming mouse assessed as effect on creatine kinase level at 5 to 10 mg/kg/day, po for 7 days; assay type: organism-based; conditions: in vivo, 168 h
# Method in brief: (§1)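 Male Kunming mice (20–25 g) received compound orally at 5 or 10 mg/kg/day, suspended in 0.5% sodium carboxymethyl cellulose, once daily for 7 days; controls received vehicle. Serum was collected under isoflurane 24 h after the last dose. AST, ALT, CR, BUN, LDH, CK and CK-MB were measured with commercial kits.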
# [2] = Oral bioavailability in mouse at 5 mg/kg administered as single dose; assay type: ADME, organism-based; conditions: in vivo
# Method in brief: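 Male Kunming mice (20–25 g) and male SD rats (180–220 g) were fasted 12 h before dosing. Compound was suspended in 0.5% CMC-Na and given by gavage (5 mg/kg mice, 3.5 mg/kg rats), or dissolved in PEG400 and given iv via tail vein (0.5 mg/kg mice, 0.35 mg/kg rats). Plasma was sampled from 5 min to 24 h and analysed by LC-MS/MS (n=3). F = AUCoral/AUCiv.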
# [3] = test system: Influenza A virus; assay: Antiviral activity against Influenza A virus (A/Puerto Rico/8/1934(H1N1)) infected in MDCK cells assessed as decrease in viral titers at 50 ug/ml added during adsorption stage and measured 24 hrs post infection by HA assay; assay type: functional, organism-based
# Method in brief: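 MDCK cells were infected at high moi (≈3.0 PFU/cell). Virus-containing supernatants were serially diluted 2-fold and mixed with an equal volume of 1% chicken red blood cells. After 60 min at 4 °C, wells were scored for button sedimentation versus opaque agglutination to give titers.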
# [4] = Cytotoxicity in dog MDCK cells assessed as reduction in cell viability incubated for 48 hrs by crystal violet staining based assay; set-up: species or system Canis lupus familiaris
# [5] = test system: Influenza A virus; assay: Antiviral activity against luciferase tagged Influenza A virus H5N1 pseudovirus infected in MDCK cells assessed as reduction in virus infection incubated for 48 hrs by luciferase reporter gene assay; assay type: functional, organism-based
# Method in brief: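 MDCK cells infected with luciferase-expressing H5N1 HA/NA pseudotyped HIV-based virus were treated with compound under four different treatment regimens. Infection was quantified by firefly luciferase glow assay.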
# [6] = Toxicity in Kunming mouse assessed as effect on creatinine level at 5 to 10 mg/kg/day, po for 7 days; assay type: organism-based; conditions: in vivo, 168 h; method in brief: as §1
# [7] = Toxicity in Kunming mouse assessed as effect on CK-MB level at 5 to 10 mg/kg/day, po for 7 days; assay type: organism-based; conditions: in vivo, 168 h; method in brief: as §1
# [8] = test system: Influenza A virus; assay: Antiviral activity against Influenza A virus (A/Aichi/2/1968(H3N2)) infected in MDCK cells incubated for 3 days by crystal violet staining based plaque assay; assay type: functional, organism-based; conditions: 72 h
# Method in brief: (§2)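 Confluent MDCK monolayers were exposed to 10-fold serial virus dilutions for 1 h at 37 °C, then washed. The overlay was DMEM with 1.5% agarose, 0.02% DEAE-dextran and 1 µg/ml TPCK-trypsin. After 3 days at 37 °C in 5% CO2, cells were fixed with 0.05% glutaraldehyde, stained with 1% crystal violet in 20% ethanol, and plaques were counted.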
# [9] = AUC (0 to t) in mouse at 0.5 mg/kg, iv administered as single dose; assay type: ADME, organism-based; conditions: in vivo
# Method in brief: (§3)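 Male Kunming mice (20-25 g) and male Sprague Dawley rats (180-220 g) were fasted 12 h before dosing. Oral dosing was by gavage as a suspension in 0.5% sodium carboxymethyl cellulose; iv dosing was via tail vein in PEG400. Serial plasma samples were taken to 24 h, protein-precipitated with acetonitrile plus N-CH3 internal standard, and quantified by LC-MS/MS (n=3). Bioavailability = AUCoral/AUCiv.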
# [10] = Toxicity in Kunming mouse assessed as effect on blood urea nitrogen level at 5 to 10 mg/kg/day, po for 7 days; assay type: organism-based; conditions: in vivo, 168 h; method in brief: as §1
# [11] = Cumulative drug excretion in mouse feces at 0.5 mg/kg, iv administered as single dose measured after 72 hrs; assay type: ADME, organism-based; conditions: faeces, read-out: Drug excretion
# Method in brief: (§4)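 Single oral (gavage, 0.5% CMC-Na) or iv (tail vein, PEG400) dosing was given to male Kunming mice or Sprague Dawley rats held in metabolic cages. Urine and feces were collected at intervals to 72 h. Feces were dried, ground and homogenized in water (1:9 w/v). Samples were precipitated with acetonitrile containing internal standard and analysed by LC-MS/MS.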
# [12] = Cumulative drug excretion in mouse urine at 5 mg/kg, po administered as single dose measured after 72 hrs; assay type: ADME, organism-based; conditions: read-out: Drug excretion; method in brief: as §4
# [13] = target: Hemagglutinin (Influenza A virus (A/Puerto Rico/8/1934(H1N1)), UniProt P03452); assay: Binding affinity to Influenza A virus (A/California/04/2009(H1N1)) Hemagglutinin at 1.5625 to 50 uM by SPR assay
# Hemagglutinin (Influenza A virus (A/Puerto Rico/8/1934(H1N1)), UniProt P03452), sequence (P03452 whole entry): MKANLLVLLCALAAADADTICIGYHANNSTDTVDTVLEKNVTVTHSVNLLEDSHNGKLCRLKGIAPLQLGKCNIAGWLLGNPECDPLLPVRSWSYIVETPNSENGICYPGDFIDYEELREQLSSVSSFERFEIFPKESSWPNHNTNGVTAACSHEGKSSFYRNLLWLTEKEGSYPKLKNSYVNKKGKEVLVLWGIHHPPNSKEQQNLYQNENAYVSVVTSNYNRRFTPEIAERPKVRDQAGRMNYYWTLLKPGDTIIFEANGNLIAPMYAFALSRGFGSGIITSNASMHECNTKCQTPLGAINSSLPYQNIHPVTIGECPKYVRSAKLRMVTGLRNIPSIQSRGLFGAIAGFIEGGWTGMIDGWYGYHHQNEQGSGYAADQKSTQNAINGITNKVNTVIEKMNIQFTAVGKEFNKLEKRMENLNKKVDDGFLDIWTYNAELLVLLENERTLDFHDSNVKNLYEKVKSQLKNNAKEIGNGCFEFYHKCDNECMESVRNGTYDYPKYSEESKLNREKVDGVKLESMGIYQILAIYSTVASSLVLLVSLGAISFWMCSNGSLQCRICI
# Method in brief: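 HA protein was immobilized on CM5 chips. Compound (50, […], 12.5, 6.25, 3.125, 1.5625 µM) was injected for 2 min, followed by a 10-min PBST wash and regeneration with 2 mM NaOH for 30 s. Runs were at 25 °C with 2 µl/s flow, using a blank HA-free reference channel. KD was obtained from kinetic fitting.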
# [14] = Toxicity in Influenza A virus (A/Puerto Rico/8/1934(H1N1)) infected Kunming mouse assessed as induction of body weight loss at 20 to 40 ug/day dosed intranasally starting 4 hrs after viral challenge and continued for 7 days by plaque assay; assay type: organism-based; conditions: in vivo, inhaled_or_intranasal
# [15] = Cmax in rat at 3.5 mg/kg , po administered as single dose; assay type: ADME, organism-based; set-up: dose 3.5 mg/kg, route oral; conditions: in vivo; method in brief: as §3
# [16] = test system: Influenza A virus; assay: Antiviral activity against Influenza A virus Virginia/ATCC1/2009 infected in MDCK cells incubated for 3 days by crystal violet staining based plaque assay; assay type: functional, organism-based; conditions: Virginia/ATCC1/2009, MDCK, 72 h; method in brief: as §2
# [17] = test system: Influenza A virus; assay: Antiviral activity against Influenza A virus (A/Puerto Rico/8/1934(H1N1)) infected in MDCK cells assessed as inhibition of virus-induced cytopathic effect incubated for 48 hrs by crystal violet staining based assay; assay type: functional, organism-based
# Method in brief: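 MDCK cells were infected at MOI 0.1, the inoculum was removed, and compounds were added in triplicate. After 48 h the cells were fixed in 4% formaldehyde (20 min, RT) and stained with 0.1% crystal violet (30 min). Dye was solubilized in methanol and read at 570 nm.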
# [18] = AUC (0 to t) in rat at 3.5 mg/kg , po administered as single dose; assay type: ADME, organism-based; conditions: in vivo; method in brief: as §3
# [19] = AUC (0 to t) in mouse at 5 mg/kg, po administered as single dose; assay type: ADME, organism-based; conditions: in vivo; method in brief: as §3
# [20] = test system: Influenza A virus; assay: Antiviral activity against Influenza A virus (A/Puerto Rico/8/1934(H1N1)) infected in Kunming mouse assessed as decrease in lung IL6 level at 5 to 10 mg/kg/day, po starting 4 hrs after viral challenge and continued for 4 days by ELISA; assay type: functional, organism-based
# Method in brief: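 Four-week-old female Kunming mice received PR8 intranasally (500 PFU/mouse in 40 µL PBS) and were then dosed once daily orally or intranasally. Lungs were collected on day 4, and TNF-α and IL-6 in lung tissue were measured by ELISA.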
# [21] = Toxicity in Kunming mouse assessed as effect on AST level at 5 to 10 mg/kg/day, po for 7 days; assay type: organism-based; conditions: in vivo, 168 h; method in brief: as §1
# [22] = test system: Influenza A virus; assay: Antiviral activity against Influenza A virus (A/California/04/2009(H1N1)) infected in MDCK cells incubated for 3 days by crystal violet staining based plaque assay; assay type: functional, organism-based; conditions: 72 h; method in brief: as §2
# [23] = Cmax in mouse at 5 mg/kg, po administered as single dose; assay type: ADME, organism-based; set-up: dose 5 mg/kg, route oral; conditions: in vivo; method in brief: as §3
# [24] = test system: Influenza A virus; assay: Antiviral activity against Influenza A virus (A/Puerto Rico/8/1934(H1N1)) infected in MDCK cells incubated for 3 days by crystal violet staining based plaque assay; assay type: functional, organism-based; conditions: 72 h; method in brief: as §2
compound,measurement,setting,value
CC(=O)c1cc(C)c(O)c(Cc2[nH]c3ccccc3c2Cc2c(O)c(C)cc(C(C)=O)c2O)c1O,Activity,[1],Non-Toxic
same,bioavailability,[2],5.7%
same,Activity,[3],Active
same,CC50 at 48 h,[4],1470 µM
same,Activity,[5],Dose-dependent effect
same,Activity,[6],Non-Toxic
same,Activity,[7],Non-Toxic
same,IC50,[8],< 13 mg/L
same,AUC(0-t),[9],0.269 µg·h/mL
same,Activity,[10],Non-Toxic
same,dose excreted at 72 h,[11],29.1%
same,dose excreted at 72 h,[12],0.03%
same,Kd,[13],6.9 µM
same,Activity,[14],Non-Toxic
same,Cmax,[15],0.287 µg/mL
same,IC50,[16],< 13 mg/L
same,IC50,[17],26.4 µM
same,AUC(0-t),[18],1.36 µg·h/mL
same,AUC(0-t),[19],0.152 µg·h/mL
same,Activity,[20],Active
same,Activity,[21],Non-Toxic
same,IC50,[22],< 13 mg/L
same,Cmax,[23],0.016 µg/mL
same,IC50,[24],< 13 mg/L
